Shown are actives, neighbours in structure and some others; about 2.8% of the full set was active somewhere.
Rtt109 Vps75 = inhibitors of Candida albicans Rtt109/Vps75 histone acetyltransferase | AID 540336 | 0.16% of 330,000 active | Q5AAJ8 | inhibition, % at 34.9 µM | purified Rtt109/Vps75, ThioGlo CoA-SH fluorescence, 4 h;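 active means inhibition of at least 50% in every replicate; inconclusive means best replicate reaches 50% inhibition but some replicates fall short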
Target sequence (Q5AAJ8 whole entry, looked up): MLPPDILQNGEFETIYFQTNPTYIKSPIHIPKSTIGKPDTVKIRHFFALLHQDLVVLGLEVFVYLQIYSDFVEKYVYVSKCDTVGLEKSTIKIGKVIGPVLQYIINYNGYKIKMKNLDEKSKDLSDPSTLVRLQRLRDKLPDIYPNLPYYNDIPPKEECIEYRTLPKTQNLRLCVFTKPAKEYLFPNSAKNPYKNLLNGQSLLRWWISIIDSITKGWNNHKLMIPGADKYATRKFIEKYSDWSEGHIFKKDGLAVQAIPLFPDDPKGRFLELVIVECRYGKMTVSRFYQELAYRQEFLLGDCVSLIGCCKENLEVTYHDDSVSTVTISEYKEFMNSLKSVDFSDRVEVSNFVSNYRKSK
T cell HTS = T cell immune modulators affecting CD8 T cell-vesicle binding; 0.068% of 330,000 active; 2C CD8+ T cell-vesicle binding, flow cytometry; active compounds read low; response (vesicle binding), % at 7 µM;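 active means response, share of CD8 T cells binding vesicles, and their 90th percentile fluorescence all below set limits, cut at about 80% in these data, passing the limit was not always enough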;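 further: values below 100% mean blocked vesicle binding to the CD8+ T cells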
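Also added: QL9-peptide-loaded Drosophila micro-vesicles bearing Ld, ICAM-1 and B7-1; Test system: purified 2C TCR transgenic mouse naive CD8+ T cells; Measured by: cytometric PE anti-B7-1 and Alexa647 anti-CD8 signals after 1% paraformaldehyde fixation; Timing: binding step 1.5 h, 37 °C, antibody labelling 20 min, ice.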
NR3A LBD binder = modulators (binders) of human NR3A ligand-binding domain. NR3A LBD differential scanning fluorimetry, Tm shift; 0% = protein alone, 100% = glycine-bound protein. Tm shift relative to glycine control, % at 25 µM. 2.5% of 340,000 active. AID 1259313;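 active means melting temperature shift of at least 10% of the positive control shift, at one fixed dose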
GASC-1 inh = human JMJD2C demethylase inhibition; AID 2099; inhibition, % at 2.35 µM; 0.069% of 330,000 active; GST-JMJD2C(1-420) H3K9me3 demethylation, DELFIA europium; Q9H3R0;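 active means more than half of a compound's replicate wells show inhibition beyond 50%, single wells judged on their own value; inconclusive means some, but no more than half, of replicates pass 50% inhibition; inactive means no replicate passes 50% inhibition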;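 further: signal counts dimethyl H3K9 product captured on neutravidin plate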
Of the large screens only hits and unclear results are named; the others gave an inactive call; ! = repeats disagree.

CCN(CC)C(=O)Oc1cc(=O)n2c3c(cccc13)CCC2	NR3A LBD binder 20
Cc1ccc(OCC(=O)N/N=C2/SCC(=O)N2Cc2ccco2)cc1	none
Cc1ccc(O)c(NC(=O)CSc2n[nH]c(-c3ccccc3)n2)c1	NR3A LBD binder 34
COc1ccc2nc(SCC(=O)N(C)C3CCCCC3)[nH]c2c1	none
Cc1ccc(S(=O)(=O)/N=C2/NC(=O)/C(=C/c3cc([N+](=O)[O-])ccc3O)S2)cc1	NR3A LBD binder 28
COc1ccc(NC(=O)Nc2ccc(O)c3ccccc23)cc1	T cell HTS 37 (no result: Rtt109 Vps75)
O=C(COc1cc(Cl)c(Cl)cc1Cl)Nc1cccc(O)c1	NR3A LBD binder 18
Cc1onc(-c2ccccc2)c1C(=O)OCC(=O)N(C)c1ccccc1	none
CCc1c(C)nc(SCC(=O)NNC(=O)Cc2ccc(OC)cc2)[nH]c1=O	none
OCCN(CCCn1c(-c2ccncc2)nc2ccccc21)c1nc(CN2CCCCC2)cs1	none
COc1ccc(NS(=O)(=O)c2ccc3c(c2)N(C(C)=O)CCO3)c(OC)c1	none
O=C(O)CC/C(=C\c1ccc(Cl)c([N+](=O)[O-])c1)c1nc2ccccc2s1	NR3A LBD binder 30
O=C(N/N=C/c1ccc(-c2ccc([N+](=O)[O-])cc2)o1)[C@H]1C[C@@H]1c1ccccc1	none
CN(C(=O)COC(=O)C1=COCCO1)c1c(N)n(Cc2ccccc2)c(=O)[nH]c1=O	none
Cc1ccc(NC(=O)CN2C(=O)NC(Cc3c[nH]c4ccccc34)C2=O)cc1S(=O)(=O)N1CCCCC1 (stereo unspecified)	NR3A LBD binder 12
O=C(O)/C=C/S(=O)(=O)c1ccc2ccccc2c1	none
CCC(C)SCC(=O)Nc1ccc(S(=O)(=O)N2CCOCC2)cc1OC (stereo unspecified)	none
O=C(Nc1cccc(Cl)c1)Nc1ccc2c(c1)C(=O)OC2	NR3A LBD binder 31
CC(C)C[C@H]1CNC(=S)N1CC1CCCN1C[C@H](CC(C)C)N1C[C@H](Cc2ccc(O)cc2)N(CC2CCCCCC2)C1=S (stereo partly specified)	none (no result: T cell HTS, GASC-1 inh)
COCCNC(=S)N(CCc1c(C)[nH]c2ccc(F)cc12)Cc1ccc(C)cc1	NR3A LBD binder 10
Cc1nc2ccccc2n1CC(=O)NC1CCCC1	Rtt109 Vps75 51.3
COC(=O)c1ccc(OC)c(CN2CCCN(Cc3cc(C)ccc3C)S2(=O)=O)c1	none
Cc1csc2ncnc(N3CCN(C(=S)Nc4ccc(C(F)(F)F)cc4)CC3)c12	NR3A LBD binder 14.9
Cc1cc2nc3s/c(=C/c4ccc(-c5ccccc5C(=O)O)o4)c(=O)n3c2cc1C	none
C=CCOc1ccc(C(=O)Nc2ccccc2C(=O)NCc2cccnc2)cc1	none
Nn1c(SCC(=O)Nc2ccc3c(c2)OCO3)nnc1-c1ccc(Cl)cc1	NR3A LBD binder 18 (no result: Rtt109 Vps75)
CCOC(=O)COc1ccc(Br)cc1/C=C/c1[nH]c(=O)[nH]c(=O)c1[N+](=O)[O-]	NR3A LBD binder 161
Cn1nc(C(=O)N2CCN(S(=O)(=O)c3ccccc3)CC2)c2ccccc2c1=O	NR3A LBD binder 12
COc1ccc(CNC(=O)CN2C(=O)COc3ccc(S(=O)(=O)N4CCC(C)CC4)cc32)cc1	NR3A LBD binder 45
Cc1ccc(S(=O)(=O)N(C)CC(=O)NCCCn2nc(C)cc2C)cc1	NR3A LBD binder 13
CCS(=O)(=O)C1=NN2C(=N)/C(=C\c3ccc(OCCOc4cccc(OC)c4)c(OC)c3)C(=O)N=C2S1	NR3A LBD binder 15
O=C(CN1C(=O)S/C(=C\C=C\c2ccccc2)C1=O)Nc1cccc(O)c1	NR3A LBD binder 27.4
COc1ccc(CNC(=O)C2CCCN(S(=O)(=O)c3c(C)n[nH]c3C)C2)cc1 (stereo unspecified)	Rtt109 Vps75 66.5
Cc1nnsc1C(=O)NNC(=O)Nc1ccccc1	none
CC(=O)/C(=N/Nc1ccccc1)Sc1nnc(C(O)c2ccccc2)n1-c1ccccc1 (stereo unspecified)	Rtt109 Vps75 57
NS(=O)(=O)c1ccc2nc(NC(=O)c3ccc4ncsc4c3)sc2c1	NR3A LBD binder 30
Cc1ccc(C(=O)O)cc1-c1ccc(C=C2C(=O)c3ccccc3C2=O)o1	NR3A LBD binder 10
Cc1ccc(C)c(N2CCN(C(=O)c3ccc(Cl)c(NC4=NC5CS(=O)(=O)CC5S4)c3)CC2)c1 (stereo unspecified)	none
O=[N+]([O-])c1cccc(S(=O)(=O)Nc2ccc(-c3ccc(N4CCCC4)nn3)cc2)c1	NR3A LBD binder 31
Cc1ccc(C(C)NC(=O)COC(=O)C2=COCCO2)cc1C (stereo unspecified)	none (no result: GASC-1 inh)
Cc1cc(N/N=C/c2ccc(O)c(C)c2O)nc(-c2ccccc2O)n1	NR3A LBD binder 32
COc1ccc2oc(=O)c(-c3csc(Nc4ccc(O)cc4)n3)cc2c1	NR3A LBD binder 11
